# Measured values of several laboratories.
# Each line is one published result; the experiments were not run side by side.
# MAP3K10: Mitogen-activated protein kinase kinase kinase 10 (MAP3K10, Homo sapiens, UniProt Q02779)
# LCK: Tyrosine-protein kinase Lck (LCK, Homo sapiens, UniProt P06239)
# PIP4K2C: Phosphatidylinositol 5-phosphate 4-kinase type-2 gamma (PIP4K2C, Homo sapiens, UniProt Q8TBX8)
Compound,target,assay,setting,measurement,result
Cc1cc(O)c(-c2ccc([C@@H](C)CN(C)C)cc2)c2c1[nH]c(=O)c1sccc12,MAP3K10,"enzyme activity, inhibitor",0.1 µM,inhibition,-11.7%
COc1cccc2c(N3CCC(CCP(=O)(O)O)CC3)ncnc12,"Ectonucleotide pyrophosphatase/phosphodiesterase family member 1 (ENPP1, Homo sapiens, UniProt P22413)","binding, SPR",,residence time,8.73 min
COc1cc(/C=N/NC(=S)NN=Cc2ccc([N+](=O)[O-])o2)ccc1Oc1ccnc2cc(Cl)ccc12,"Aldo-keto reductase family 1 member B1 (AKR1B1, Homo sapiens, UniProt P15121)","enzyme activity, inhibitor",,IC20,1.65 µg/mL
CS(=O)(=NC#N)c1ccccc1Nc1nc(Nc2ccnc(CO)c2)ncc1Cl (stereo not shown),LCK,"enzyme activity, inhibitor",1 µM,remaining activity,41%
CCCCC(=O)Nc1ccc(-c2ccc3ncn(CCF)c(=O)c3c2)cn1,PIP4K2C,"binding, competition with immobilised ligand",0.5 µM,inhibition,97.5%
C#Cc1cc(-c2cc(Nc3nc(N[C@@H](C)c4ccc(F)cn4)ncc3Cl)n[nH]2)ccc1C=O,MAP3K10,"enzyme activity, inhibitor",0.2 µM,inhibition,54.5%
N[C@@H](CC(=O)O)C(=O)O,"Electrogenic aspartate/glutamate antiporter SLC25A13, mitochondrial (SLC25A13, Homo sapiens, UniProt Q9UJS0)","thermal stability, DSF",1 mM,ΔTm,~3 °C
COc1ccc2oc(-c3ccc4nc(N)oc4c3)c/c(=N\c3ccccc3NC(=O)CCN)c2c1,"Serine/threonine-protein kinase 38 (STK38, Homo sapiens, UniProt Q15208)",binding,1 µM,remaining binding,104%
CCCC(=O)Nc1ccc(-c2ccc3ncn(CCC)c(=O)c3c2)cn1,PIP4K2C,"binding, competition with immobilised ligand",0.5 µM,inhibition,99.5%
C#Cc1cnc(Nc2ccnc(CO)c2)nc1Nc1ccccc1S(C)(=O)=NC#N (stereo not shown),LCK,"enzyme activity, inhibitor",1 µM,remaining activity,14.6%
CCCCC(=O)Nc1ccc(-c2ccc3ncn(CCC)c(=O)c3c2)cn1,"Dual specificity mitogen-activated protein kinase kinase 4 (MAP2K4, Homo sapiens, UniProt P45985)","binding, competition with immobilised ligand",0.5 µM,remaining binding,100%
CNC(=O)c1ccccc1Nc1nc(Nc2ccc(CO)cc2)ncc1Cl,LCK,"enzyme activity, inhibitor",1 µM,remaining activity,1.89%
C1=C/COCc2cc(ccc2OCCN2CCCC2)Nc2nccc(n2)-c2cccc(c2)COC/1,"Proto-oncogene tyrosine-protein kinase receptor Ret (RET, Homo sapiens, UniProt P07949, V804M)",binding,0.1 µM,remaining binding,84%
